Bioassay records from PubChem BioAssay.
This is a sample that favours compounds with a hit; in the whole collection about 2.5% have one here.
ABHD5 PLIN5 PPI: blocks binding of human ABHD5 to perilipin-5; Q00G26+Q8WTS1; Split G. princeps luciferase complementation, luminescence, 4 h; inhibition, % at 4 µM; hit rate 0.78% among 360,000;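 active means inhibition above the mean inhibition across every tested compound plus 3 SD, cut at about 22% in these data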
Rin1-Abl PPI inh: inhibitors of human Rin1-Abl protein interaction; inhibition, % at 7.35 µM; hit rate 0.4% among 360,000; TR-FRET Rin1/Abl binding, biochemical; P00519+Q13671; AID 588664; in the data active means inhibition above about 5%, passing the limit was not always enough
Arr AP2 block: blocks beta-arrestin peptide binding to AP2 adaptin; FITC-arrestin peptide / GST-AP2 beads, flow cytometry; AP2 beta2 appendage carries R879A mutation; inhibition, % at 10 µM; hit rate 0.31% among 340,000; AID 504490;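 active means inhibition above a set limit, near 3 SD of compounds lacking own fluorescence, cut at about 54% in these data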
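Test system: GST-tagged AP2 beta2-adaptin appendage (R879A) on 4 µm glutathione beads; also added: fluorescein-tagged arrestin peptide at 50 nM final; timing: 12 min plus 1 h, RT; signal: flow cytometry, FL1 (488/535 nm); read-out: percent drop in bead-associated FITC signal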
B2AR ag: human beta-2 adrenergic receptor agonism by FAP | response, % (concentration not given with the values) | P07550 | Am2.2-beta2AR cells, FAP receptor internalization, flow cytometry | AID 504454 | hit rate 0.43% among 340,000;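 active means response above a set limit, near 3 SD of response in nonfluorescent compounds, cut at about 42% in these data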
MBD2 DNA inh: blocks human MBD2 binding to methylated DNA; inhibition, % at 4.4 µM; hit rate 0.31% among 370,000; Q9UBB5; TR-FRET, MBD2 binding to methylated oligonucleotide; in the data active means inhibition above about 13%
UHRF1 MBD2 ctr: UHRF1 methyl-DNA binding inhibition | AID 687016 | hit rate 0.75% among 370,000 | Q96T88 | UHRF1 binding to methylated oligo, TR-FRET | inhibition, % at 4.4 µM; in the data active means inhibition above about 21%;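 further: UHRF1 SRA domain binding a hemimethylated CpG hairpin DNA probe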
Target sequence (Q96T88 whole entry, looked up, the tested form may be a part): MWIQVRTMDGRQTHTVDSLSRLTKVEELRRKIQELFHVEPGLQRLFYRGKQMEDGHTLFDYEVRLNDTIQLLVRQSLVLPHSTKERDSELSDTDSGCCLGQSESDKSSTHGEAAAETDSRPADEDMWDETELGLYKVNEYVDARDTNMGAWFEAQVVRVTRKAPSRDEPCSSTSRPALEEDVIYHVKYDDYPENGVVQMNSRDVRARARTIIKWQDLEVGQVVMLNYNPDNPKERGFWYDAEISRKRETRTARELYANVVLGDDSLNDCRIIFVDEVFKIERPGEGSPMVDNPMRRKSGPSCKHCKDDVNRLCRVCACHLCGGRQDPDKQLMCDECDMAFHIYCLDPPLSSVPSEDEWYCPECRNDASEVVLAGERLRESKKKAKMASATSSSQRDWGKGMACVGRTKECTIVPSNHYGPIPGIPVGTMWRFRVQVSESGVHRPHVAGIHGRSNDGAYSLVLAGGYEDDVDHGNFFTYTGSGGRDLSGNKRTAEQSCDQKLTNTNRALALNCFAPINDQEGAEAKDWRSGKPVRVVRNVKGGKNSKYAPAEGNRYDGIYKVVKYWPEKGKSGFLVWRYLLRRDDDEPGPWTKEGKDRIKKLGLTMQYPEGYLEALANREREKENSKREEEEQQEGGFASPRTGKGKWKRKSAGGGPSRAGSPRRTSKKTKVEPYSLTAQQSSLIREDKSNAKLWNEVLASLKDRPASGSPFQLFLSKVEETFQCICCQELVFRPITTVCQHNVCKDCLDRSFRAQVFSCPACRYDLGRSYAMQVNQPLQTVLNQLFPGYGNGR
A number is an active result.

Screening COc1ccc(CN2C(=O)NC(=O)/C(=C/c3cc(OC)c(OC)c(OC)c3)C2=O)cc1 returned ABHD5 PLIN5 PPI inactive, Rin1-Abl PPI inh inactive, Arr AP2 block inactive, B2AR ag inactive, MBD2 DNA inh inactive and UHRF1 MBD2 ctr inactive.
`O=C1NC(=S)NC(=O)C1=Cc1ccc(Br)s1` gave ABHD5 PLIN5 PPI inactive, Rin1-Abl PPI inh inactive, Arr AP2 block inactive, B2AR ag 54, MBD2 DNA inh inactive and UHRF1 MBD2 ctr inactive.
For COc1cc2c(cc1OC)CC[N+](C)=C2 the results were ABHD5 PLIN5 PPI inactive, Rin1-Abl PPI inh inactive, Arr AP2 block inactive, B2AR ag 57, MBD2 DNA inh inactive and UHRF1 MBD2 ctr inactive.
Screening CCc1ccccc1N1C(=O)NC(=O)/C(=C\c2cc(C)n(C)c2C)C1=O returned ABHD5 PLIN5 PPI inactive, Rin1-Abl PPI inh inactive, Arr AP2 block inactive, B2AR ag 61, MBD2 DNA inh inactive and UHRF1 MBD2 ctr inactive.
Screening c1ccc(Cn2nnnc2C2CN=C(c3ccccc3)c3ccccc3N2)cc1 (stereo not given) returned MBD2 DNA inh inactive and UHRF1 MBD2 ctr inactive.
Screening O=C(C[N+]12CCC(CC1)C(CO)C2)c1ccc([N+](=O)[O-])cc1 (stereo not given) returned ABHD5 PLIN5 PPI inactive, Rin1-Abl PPI inh inactive, Arr AP2 block inactive, B2AR ag inactive, MBD2 DNA inh inactive and UHRF1 MBD2 ctr 29.0.
Screening Cc1ccc(OP(=O)(NCc2ccccc2)Oc2ccc(C)cc2)cc1 returned ABHD5 PLIN5 PPI inactive, Rin1-Abl PPI inh inactive, Arr AP2 block inactive, B2AR ag inactive, MBD2 DNA inh inactive and UHRF1 MBD2 ctr 23.
For C=CCN1C(=O)NC(=O)/C(=C/c2ccoc2)C1=O the results were ABHD5 PLIN5 PPI inactive, Rin1-Abl PPI inh inactive, Arr AP2 block inactive, B2AR ag inactive, MBD2 DNA inh inactive and UHRF1 MBD2 ctr 28.
For COc1ccc2nc(/N=C/c3c(O)n(-c4cccc(Cl)c4)c(=O)[nH]c3=O)sc2c1 the results were ABHD5 PLIN5 PPI 23, Rin1-Abl PPI inh inactive, Arr AP2 block inactive, B2AR ag inactive, MBD2 DNA inh inactive and UHRF1 MBD2 ctr inactive.
For COc1ccc2c(c1OC)C(=O)OC2C1c2cc3c(cc2CCN1C)OCO3 (stereo not given) the results were ABHD5 PLIN5 PPI inactive, Rin1-Abl PPI inh inactive, Arr AP2 block inactive, B2AR ag inactive, MBD2 DNA inh inactive and UHRF1 MBD2 ctr inactive.
Screening O=C1NC(=O)N(c2ccc(F)cc2)C(=O)/C1=C/c1ccsc1 returned ABHD5 PLIN5 PPI 23, Rin1-Abl PPI inh inactive, Arr AP2 block inactive, B2AR ag inactive, MBD2 DNA inh inactive and UHRF1 MBD2 ctr inactive.
Screening CN1Cc2cnnn2-c2ccccc2C1C#N (stereo not given) returned ABHD5 PLIN5 PPI inactive, Rin1-Abl PPI inh inactive, Arr AP2 block inactive, B2AR ag inactive, MBD2 DNA inh inactive and UHRF1 MBD2 ctr inactive.
`O=C(Cc1c(-c2ccccc2)nc2ccc(Br)cn12)N1CCCC1` gave ABHD5 PLIN5 PPI inactive, MBD2 DNA inh inactive and UHRF1 MBD2 ctr inactive.
CCCCn1nnnc1C(c1cccs1)N1CCC2(CC1)C(=O)NCN2c1ccccc1 (stereo not given) was read as ABHD5 PLIN5 PPI inactive, Rin1-Abl PPI inh inactive, MBD2 DNA inh inactive and UHRF1 MBD2 ctr inactive.
Cc1cc(C)cc(N2C(=O)NC(=O)/C(=C\C=C\c3ccco3)C2=O)c1 was read as ABHD5 PLIN5 PPI 23, Rin1-Abl PPI inh inactive, Arr AP2 block inactive, B2AR ag 59, MBD2 DNA inh inactive and UHRF1 MBD2 ctr inactive.
`CN1CCN(c2nc3ccccn3c(=O)c2C=C2C(=O)N(C)C(=O)N(C)C2=O)CC1` gave ABHD5 PLIN5 PPI 23, Rin1-Abl PPI inh inactive, Arr AP2 block inactive and B2AR ag inactive.
CC(=O)NCC1=C(c2ccc(S(C)(=O)=O)cc2)C[C@@H]2CC[C@H]1N2CCOc1ccccc1 was read as MBD2 DNA inh inactive and UHRF1 MBD2 ctr inactive.
For CC(C)c1ccc(N2C(=O)NC(=O)/C(=C/C=C/c3ccco3)C2=O)cc1 the results were ABHD5 PLIN5 PPI 22, Rin1-Abl PPI inh inactive, Arr AP2 block inactive, B2AR ag inactive, MBD2 DNA inh inactive and UHRF1 MBD2 ctr inactive.
`C=CCN1CC[C@]23c4c5ccc(O)c4OC2C(=O)CC[C@@]3(O)[C@H]1C5` (stereo not given in full) gave MBD2 DNA inh inactive and UHRF1 MBD2 ctr inactive.
For Cc1cc(N2CCNC[C@@H]2C)ccc1N1CCN[C@@H](C)C1 the results were MBD2 DNA inh inactive and UHRF1 MBD2 ctr inactive.
Screening COc1ccc(C2=NCC(=O)N(CC(=O)NCc3ccco3)c3sc4c(c32)CCCC4)cc1 returned ABHD5 PLIN5 PPI 38.0, Rin1-Abl PPI inh inactive, Arr AP2 block inactive, B2AR ag inactive, MBD2 DNA inh inactive and UHRF1 MBD2 ctr inactive.
Screening COc1cc2c3cc1Oc1c(OC)c(OC)cc4c1[C@H](Cc1ccc(cc1)Oc1cc(ccc1O)C[C@H]3N(C)CC2)N(C)CC4 returned ABHD5 PLIN5 PPI inactive, Rin1-Abl PPI inh inactive, Arr AP2 block inactive, B2AR ag inactive, MBD2 DNA inh inactive and UHRF1 MBD2 ctr inactive.
`C[C@H]1CN([C@@H](C)CO)C(=O)CCCn2cc(nn2)CO[C@@H]1CN(C)C(=O)Oc1cccc2ccccc12` gave MBD2 DNA inh inactive and UHRF1 MBD2 ctr inactive.
O=S(=O)(c1ccc2ccccc2c1)N1Cc2cc(Br)ccc2-n2nncc2C1 was read as MBD2 DNA inh inactive and UHRF1 MBD2 ctr inactive.
`C=CC1C[N+]2(C)CCC1CC2C(O)c1ccnc2ccccc12` (stereo not given) gave MBD2 DNA inh inactive and UHRF1 MBD2 ctr inactive.
Screening Cn1cccc1/C=C1/C(=O)NC(=O)N(Cc2ccccc2)C1=O returned ABHD5 PLIN5 PPI inactive, Rin1-Abl PPI inh inactive, Arr AP2 block inactive, B2AR ag inactive, MBD2 DNA inh inactive and UHRF1 MBD2 ctr inactive.
Screening C[C@@H]1CNCCN1c1ccc(N2CC[C@@H](O)C2)c(C#N)c1 returned MBD2 DNA inh inactive and UHRF1 MBD2 ctr inactive.
`Cc1cccc(CCNCc2cc3cccc(C)c3[nH]c2=O)c1` gave ABHD5 PLIN5 PPI inactive, Rin1-Abl PPI inh inactive, Arr AP2 block inactive, B2AR ag inactive, MBD2 DNA inh inactive and UHRF1 MBD2 ctr inactive.
